Assays:
[1] = Plasma concentration in CD1 mouse at 100 mg/kg, ip at 6 hrs; assay type: ADME, organism-based; parameters: dose 100 mg/kg, route intraperitoneal
Summary of the method: (§1)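 CD-1 mice received a single IP or PO dose (n = 12 per group) and were sampled at 6 h. Plasma and brain drug concentrations were measured in μM. Aβ42, Aβ40 and Aβ38 in brain homogenate are expressed as percent lowering versus vehicle. Statistical significance was assessed against vehicle.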

[2] = Modulation of gamma secretase in CHO-2B7 cells assessed as reduction in amyloid beta 42 level after 5 hrs by MSD ELISA; assay type: cell-based; settings: Cricetulus griseus, CHO-2B7, 5 h
[3] = tested on: CHO; test: Modulation of gamma secretase in CHO cells expressing human APP assessed as amyloid beta (1 to 40) level at 3 uM after 6 hrs by LC/MS/MS analysis (reference value: 10.2 ng); assay type: cell-based; settings: Cricetulus griseus
Summary of the method: (§2)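 Cells were treated at 3 μM or 2 μM. Secreted Aβ peptides (Aβ37, 38, 39, 40, 42) were quantified by immunoprecipitation followed by LC/MS/MS. Changes are expressed relative to vehicle-treated cells.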

[4] = Ratio of drug uptake in brain to plasma in CD1 mouse at 30 mg/kg, po at 6 hrs; settings: brain and plasma
[5] = in vivo; settings: CD1, mouse, po, 30 mg/kg
[6] = tested on: Mus musculus; test: Antialzheimer activity in CD1 mouse assessed as reduction in amyloid beta 42 level at 30 mg/kg, ip at 6 hrs relative to vehicle-treated control; assay type: functional; parameters: scale not given: the % may be the effect or the level left; settings: route intraperitoneal; summary of the method: as §1
[7] = Modulation of gamma secretase in CHO-2B7 cells assessed as reduction in amyloid beta 40 level after 5 hrs by MSD ELISA; assay type: cell-based; settings: Cricetulus griseus, CHO-2B7, 5 h
[8] = Plasma concentration in CD1 mouse at 1 mg/kg, iv at 6 hrs
[9] = Inhibition of gamma secretase in CHO-2B7 cells assessed as reduction in total amyloid beta level after 5 hrs by MSD ELISA; assay type: cell-based; settings: Cricetulus griseus, CHO-2B7, 5 h
[10] = Drug uptake in CD1 mouse brain at 30 mg/kg, ip at 6 hrs; assay type: ADME, organism-based; parameters: dose 30 mg/kg, route intraperitoneal; settings: read-out: Drug uptake; summary of the method: as §1
[11] = Drug uptake in CD1 mouse brain at 1 mg/kg, iv at 6 hrs
[12] = tested on: Mus musculus; test: Antialzheimer activity in CD1 mouse assessed as reduction in amyloid beta 40 level at 100 mg/kg, ip at 6 hrs relative to vehicle-treated control; assay type: functional; parameters: scale not given: the % may be the effect or the level left; settings: route intraperitoneal; summary of the method: as §1
[13] = Plasma concentration in CD1 mouse at 30 mg/kg, ip at 6 hrs; assay type: ADME, organism-based; parameters: dose 30 mg/kg, route intraperitoneal; summary of the method: as §1
[14] = in vivo; settings: CD1, mouse, po, 30 mg/kg; remark: listed apart in the source
[15] = tested on: CHO; test: Modulation of gamma secretase in CHO cells expressing human APP assessed as increase in amyloid beta (1 to 37) level at 3 uM after 6 hrs by LC/MS/MS analysis relative to control; assay type: cell-based; settings: Cricetulus griseus; summary of the method: as §2
[16] = tested on: Mus musculus; test: Antialzheimer activity in CD1 mouse assessed as reduction in amyloid beta 38 level at 30 mg/kg, ip at 6 hrs relative to vehicle-treated control; assay type: functional; parameters: scale not given: the % may be the effect or the level left; settings: route intraperitoneal; summary of the method: as §1
[17] = Half life in CD1 mouse at 1 mg/kg, iv; settings: in vivo
[18] = tested on: CHO; test: Modulation of gamma secretase in CHO cells expressing human APP assessed as increase in amyloid beta (1 to 39) level at 3 uM after 6 hrs by LC/MS/MS analysis relative to control; assay type: cell-based; settings: Cricetulus griseus; summary of the method: as §2
[19] = tested on: Mus musculus; test: Antialzheimer activity in CD1 mouse assessed as reduction in amyloid beta 38 level at 100 mg/kg, ip at 6 hrs relative to vehicle-treated control; assay type: functional; parameters: scale not given: the % may be the effect or the level left; settings: route intraperitoneal; summary of the method: as §1
[20] = Drug uptake in CD1 mouse brain at 100 mg/kg, ip at 6 hrs; assay type: ADME, organism-based; parameters: dose 100 mg/kg, route intraperitoneal; settings: read-out: Drug uptake; summary of the method: as §1
[21] = tested on: SUP-T1; test: Inhibition of notch-mediated NICD release in human SUP-T1 cells at 4 uM after 18 hrs by immunoblotting assay; assay type: cell-based
[22] = tested on: Liver microsomes; test: Metabolic stability in human liver microsomes at 1 uM after 60 mins by LC/MS/MS analysis; settings: 1 h
[23] = Ratio of drug uptake in brain to plasma in CD1 mouse at 1 mg/kg, iv at 6 hrs; settings: brain and plasma
[24] = Modulation of gamma secretase in CHO-2B7 cells assessed as reduction in amyloid beta 38 level after 5 hrs by MSD ELISA; assay type: cell-based; settings: Cricetulus griseus, CHO-2B7, 5 h
[25] = tested on: CHO; test: Modulation of gamma secretase in CHO cells expressing human APP assessed as amyloid beta (1 to 42) level at 3 uM after 6 hrs by LC/MS/MS analysis (reference value: 0.6 ng); assay type: cell-based; settings: Cricetulus griseus; summary of the method: as §2
[26] = tested on: CHO; test: Modulation of gamma secretase in CHO cells expressing human APP assessed as reduction amyloid beta (1 to 38) level at 3 uM after 6 hrs by LC/MS/MS analysis relative to control; assay type: cell-based; parameters: scale not given: the % may be the effect or the level left; settings: Cricetulus griseus; summary of the method: as §2
[27] = tested on: Mus musculus; test: Antialzheimer activity in CD1 mouse assessed as reduction in amyloid beta 42 level at 100 mg/kg, ip at 6 hrs relative to vehicle-treated control; assay type: functional; parameters: scale not given: the % may be the effect or the level left; settings: route intraperitoneal; summary of the method: as §1
[28] = tested on: Mus musculus; test: Antialzheimer activity in CD1 mouse assessed as reduction in amyloid beta 40 level at 30 mg/kg, ip at 6 hrs relative to vehicle-treated control; assay type: functional; parameters: scale not given: the % may be the effect or the level left; settings: route intraperitoneal; summary of the method: as §1
[29] = Volume of distribution in CD1 mouse at 1 mg/kg, iv; settings: in vivo
[30] = Clearance in CD1 mouse at 1 mg/kg, iv; settings: in vivo
[31] = (§3) Metabolic stability in human liver microsomes assessed as compound remaining at 1 uM at 60 mins by LC/MS/MS analysis in absence of NADPH; assay type: ADME, Microsome; settings: liver microsomes, read-out: Stability
Summary of the method: (§4)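 Human liver microsomes were run without NADPH as a qualitative read of susceptibility to enzymatic hydrolysis. The read-out was percent parent remaining at 60 min.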

[32] = Clearance in rat at 3 mg/kg, iv; assay type: ADME, organism-based; parameters: dose 3 mg/kg, route intravenous; settings: in vivo
[33] = Oral bioavailability in rat at 10 mg/kg; assay type: ADME, organism-based; settings: in vivo
[34] = Cmax in rat at 10 mg/kg, po; assay type: ADME, organism-based; parameters: dose 10 mg/kg, route oral; settings: in vivo
[35] = Half life in rat at 3 mg/kg, iv; assay type: ADME, organism-based; parameters: dose 3 mg/kg, route intravenous; settings: in vivo
[36] = Ratio of drug uptake in brain to plasma in rat at 10 mg/kg, po at 6 hrs; assay type: ADME, organism-based; parameters: dose 10 mg/kg, route oral; settings: brain and plasma, read-out: BPR
[37] = Volume of distribution in rat at 3 mg/kg, iv; assay type: ADME, organism-based; parameters: dose 3 mg/kg, route intravenous; settings: in vivo
[38] = tested on: Liver microsomes; test: as §3; assay type: ADME, Microsome; settings: microsomes, 1 h, 1 µM; summary of the method: as §4
[39] = Drug uptake in CD1 mouse brain at 1 mg/kg, iv at 2 hrs; assay type: ADME, organism-based; parameters: dose 1 mg/kg, route intravenous; settings: read-out: Drug uptake
Summary of the method: (§5)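 Screen of CNS penetration: CD-1 mice were dosed IV and plasma and brain concentrations were measured. Brain-to-plasma ratio was calculated, mostly at 6 h post dose, with one compound sampled at 2 h.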

[40] = Ratio of drug uptake in brain to plasma in CD1 mouse at 1 mg/kg, iv at 2 hrs; assay type: ADME, organism-based; parameters: dose 1 mg/kg, route intravenous; settings: brain and plasma, read-out: BPR; summary of the method: as §5
[41] = Plasma concentration in CD1 mouse at 1 mg/kg, iv at 2 hrs; assay type: ADME, organism-based; parameters: dose 1 mg/kg, route intravenous; summary of the method: as §5

Structure (SMILES): CCO[C@@H]([C@H]1C[C@@H](C)[C@H]2[C@H](O1)[C@H](O)[C@@]1(C)[C@@H]3CC[C@H]4C(C)(C)[C@@H](O[C@H]5CN(CCOC)CCO5)CC[C@@]45C[C@@]35CC[C@]21C)C(C)(C)O
- concentration at 6 h [1]: 12000 nM
- IC50 [2]: 0.27 µM
- Activity [3]: 6.2 ng
- Kp at 6 h [4]: 0.4
- bioavailability [5]: 19%
- Activity [6]: 7%
- IC50 [7]: 9.9 µM
- concentration at 6 h [8]: 35 nM
- IC50 [9]: 12 µM
- concentration at 6 h [10]: 1600 nM
- concentration at 6 h [11]: 9 nM
- Activity [12]: 30%
- concentration at 6 h [13]: 2200 nM
- Cmax [14]: 3600 nM
- Activity [15]: 50%
- Activity [16]: 4%
- half-life [17]: 2.5 h
- Activity [18]: 310%
- Activity [19]: 31%
- concentration at 6 h [20]: 23000 nM
- inhibition [21]: 0%
- Stability [22]: Stable
- Kp at 6 h [23]: 0.26
- IC50 [24]: 0.38 µM
- Activity [25]: Below limit of detection
- Activity [26]: 58%
- Activity [27]: 46%
- Activity [28]: 8%
- Vd [29]: 0.42 L/kg
- clearance [30]: 4.83 mL/min/kg

Structure (SMILES): C[C@@H]1C[C@H]([C@H](O)C(C)(C)O)O[C@H]2[C@H]1[C@@]1(C)CC[C@@]34C[C@@]35CC[C@H](O[C@H]3CN([C@H]6CCNC6=O)CCO3)C(C)(C)[C@@H]5CC[C@H]4[C@]1(C)[C@H]2O
- IC50 [2]: ≥ 20 µM
- remaining at 1 h, 1 µM [31]: 85%
- clearance [32]: 9.67 mL/min/kg
- bioavailability [33]: > 100%
- Cmax [34]: 2200 nM
- half-life [35]: 5 h
- Kp at 6 h [36]: 0.09
- Vd [37]: 3.1 L/kg

Structure (SMILES): CC(C)[C@@H](OC(=O)N1CCC1)[C@H]1C[C@@H](C)[C@H]2[C@H](O1)[C@H](O)[C@@]1(C)[C@@H]3CC[C@H]4C(C)(C)[C@@H](O[C@H]5CNCCO5)CC[C@@]45C[C@@]35CC[C@]21C
- IC50 [2]: 0.26 µM
- Stability [38]: 123%
- concentration at 2 h [39]: 30 nM
- IC50 [7]: 7.9 µM
- Kp at 2 h [40]: 0.09
- Stability [22]: Stable
- concentration at 2 h [41]: 326 nM

Reference: ChEMBL document CHEMBL2203235, “Optimization of a natural product-based class of γ-secretase modulators” (J Med Chem, 2012)
